The record followed here is ChEMBL document CHEMBL4261552, “4-Hydroxy-N-[3,5-bis(trifluoromethyl)phenyl]-1,2,5-thiadiazole-3-carboxamide: a novel inhibitor of the canonical NF-κB cascade” (Medchemcomm, 2017).

Molecules are shown by their SMILES.

Assay [1] has as its target T1, Inhibitor of nuclear factor kappa-B kinase subunit alpha (Homo sapiens) (UniProt O15111).
T1 sequence (whole entry): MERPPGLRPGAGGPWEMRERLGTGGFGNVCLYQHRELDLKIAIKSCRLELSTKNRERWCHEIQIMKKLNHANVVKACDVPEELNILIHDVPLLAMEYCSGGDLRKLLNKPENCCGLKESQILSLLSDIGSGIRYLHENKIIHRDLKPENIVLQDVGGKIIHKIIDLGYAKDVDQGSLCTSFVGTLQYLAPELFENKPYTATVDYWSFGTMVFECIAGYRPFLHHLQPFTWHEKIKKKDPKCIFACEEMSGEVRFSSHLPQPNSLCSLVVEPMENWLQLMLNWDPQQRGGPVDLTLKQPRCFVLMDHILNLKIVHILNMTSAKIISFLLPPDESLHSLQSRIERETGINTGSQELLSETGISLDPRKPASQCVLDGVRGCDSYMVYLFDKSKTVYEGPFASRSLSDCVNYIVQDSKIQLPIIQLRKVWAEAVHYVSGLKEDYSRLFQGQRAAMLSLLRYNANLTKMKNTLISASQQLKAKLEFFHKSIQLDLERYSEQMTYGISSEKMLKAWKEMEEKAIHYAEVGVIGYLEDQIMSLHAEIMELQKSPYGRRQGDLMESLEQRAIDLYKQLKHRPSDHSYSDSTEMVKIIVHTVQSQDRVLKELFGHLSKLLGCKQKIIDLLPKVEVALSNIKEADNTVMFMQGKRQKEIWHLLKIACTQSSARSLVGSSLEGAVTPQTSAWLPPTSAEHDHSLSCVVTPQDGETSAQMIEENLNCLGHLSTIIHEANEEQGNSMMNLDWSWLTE
The assay is described as follows: Inhibition of human IKKalpha at 100 uM using ERLLDDRHDSGLDSMKDEE as substrate after 60 mins in presence of ATP by ADP-Glo kinase assay relative to control.

Assay [2] concerns the target T2, Inhibitor of nuclear factor kappa-B kinase subunit epsilon (Homo sapiens) (UniProt Q14164).
T2 sequence (whole entry): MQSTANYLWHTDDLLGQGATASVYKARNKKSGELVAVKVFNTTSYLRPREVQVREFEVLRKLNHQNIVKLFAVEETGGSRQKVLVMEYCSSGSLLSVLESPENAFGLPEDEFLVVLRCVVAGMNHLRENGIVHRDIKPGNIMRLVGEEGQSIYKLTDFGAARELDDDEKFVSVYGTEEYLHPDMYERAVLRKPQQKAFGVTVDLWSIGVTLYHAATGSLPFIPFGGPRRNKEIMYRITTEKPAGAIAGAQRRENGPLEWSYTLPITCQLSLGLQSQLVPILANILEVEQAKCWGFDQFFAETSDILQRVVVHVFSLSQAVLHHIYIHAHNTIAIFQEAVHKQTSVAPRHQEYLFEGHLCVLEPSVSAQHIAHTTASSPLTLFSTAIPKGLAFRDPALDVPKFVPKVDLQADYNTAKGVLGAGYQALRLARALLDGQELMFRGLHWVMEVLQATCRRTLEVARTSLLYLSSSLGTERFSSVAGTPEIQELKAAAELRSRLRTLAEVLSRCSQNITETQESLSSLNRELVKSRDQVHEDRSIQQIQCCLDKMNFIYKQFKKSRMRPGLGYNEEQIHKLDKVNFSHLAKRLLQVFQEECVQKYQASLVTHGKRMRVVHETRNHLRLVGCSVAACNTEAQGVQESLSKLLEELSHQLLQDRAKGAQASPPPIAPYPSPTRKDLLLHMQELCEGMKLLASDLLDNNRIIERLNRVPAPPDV
In words: Inhibition of human IKKepsilon at 100 uM using ERLLDDRHDSGLDSMKDEE as substrate after 60 mins in presence of ATP by ADP-Glo kinase assay relative to control.

The target of assay [3] is T3, Inhibitor of nuclear factor kappa-B kinase subunit beta (Homo sapiens) (UniProt O14920).
T3 sequence (whole entry): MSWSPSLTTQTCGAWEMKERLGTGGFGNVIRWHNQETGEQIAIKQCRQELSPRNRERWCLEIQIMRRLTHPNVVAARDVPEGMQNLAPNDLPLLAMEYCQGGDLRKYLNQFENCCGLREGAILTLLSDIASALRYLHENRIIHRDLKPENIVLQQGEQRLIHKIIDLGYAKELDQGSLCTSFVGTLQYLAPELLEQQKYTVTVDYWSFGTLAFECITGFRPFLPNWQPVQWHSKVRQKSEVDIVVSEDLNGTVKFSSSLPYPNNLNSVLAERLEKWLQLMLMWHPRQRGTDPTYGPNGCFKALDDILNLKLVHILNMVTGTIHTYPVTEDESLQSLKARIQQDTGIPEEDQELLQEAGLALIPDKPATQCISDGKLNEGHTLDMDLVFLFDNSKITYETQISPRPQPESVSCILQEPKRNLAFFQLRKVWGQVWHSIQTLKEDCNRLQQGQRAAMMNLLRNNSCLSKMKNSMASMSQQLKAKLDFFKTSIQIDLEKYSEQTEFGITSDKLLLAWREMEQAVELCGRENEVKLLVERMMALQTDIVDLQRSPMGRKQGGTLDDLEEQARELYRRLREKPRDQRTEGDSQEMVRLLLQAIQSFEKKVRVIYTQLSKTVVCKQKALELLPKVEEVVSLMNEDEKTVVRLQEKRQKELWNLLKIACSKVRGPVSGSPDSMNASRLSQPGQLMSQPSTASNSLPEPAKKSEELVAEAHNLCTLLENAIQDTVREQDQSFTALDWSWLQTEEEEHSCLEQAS
In words: Inhibition of human IKKbeta at 100 uM using ERLLDDRHDSGLDSMKDEE as substrate after 60 mins in presence of ATP by ADP-Glo kinase assay relative to control. (In ADP-Glo the light output rises with the ADP produced.)

The subject of another assay is Jurkat. In words: Inhibition of TNFalpha-activated canonical NF-kB signaling pathway in human Jurkat cells assessed as residual activity at 1 uM after 6 hrs by luciferase reporter gene assay relative to control. The format is cell-based. The method in brief: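 Jurkat cells nucleofected with 3 µg of NF-κB-RE firefly luciferase and TK-Renilla plasmids (10:1), then cultured 24 h at 37 °C. Compound added for a further 6 h, with TNFα in the last 20 min. Firefly luminescence normalized to Renilla and expressed as % of DMSO+TNFα control; mean ± SD of three experiments.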
In general terms: Reporter assays use an easily measured gene product as a stand-in for the process of interest.

In assay [4] the target is Mitogen-activated protein kinase kinase kinase 14 (Homo sapiens, UniProt Q99558). The assay is described as follows: Inhibition of human NIK at 100 uM using AKDVDQGSLCTSFVGTLQY as substrate after 60 mins in presence of ATP by ADP-Glo kinase assay relative to control.
A further assay deals with MDA-MB-231. In words: Antiproliferative activity against human MDA-MB-231 cells assessed as DNA content after 72 hrs by Hoechst 33258 staining based fluorescence assay. In kind it is functional, cell-based. Particulars: MDA-MB-231, 72 h. The method in brief: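 MDA-MB-231 cells (5 x 10³/well) grown in DMEM with 10% FBS and exposed to 0.001 - 200 µM compound or DMSO vehicle for 72 h. Cells were washed with PBS and lysed in 0.02% SDS in SSC buffer for 1 h at 37 °C. Hoechst 33258 (1 µg/mL) was then added and fluorescence read at ex 355/em 460 nm. IC50 taken by nonlinear regression; mean ± SD of three independent experiments.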

Sequence of Mitogen-activated protein kinase kinase kinase 14 (Q99558 whole entry, looked up): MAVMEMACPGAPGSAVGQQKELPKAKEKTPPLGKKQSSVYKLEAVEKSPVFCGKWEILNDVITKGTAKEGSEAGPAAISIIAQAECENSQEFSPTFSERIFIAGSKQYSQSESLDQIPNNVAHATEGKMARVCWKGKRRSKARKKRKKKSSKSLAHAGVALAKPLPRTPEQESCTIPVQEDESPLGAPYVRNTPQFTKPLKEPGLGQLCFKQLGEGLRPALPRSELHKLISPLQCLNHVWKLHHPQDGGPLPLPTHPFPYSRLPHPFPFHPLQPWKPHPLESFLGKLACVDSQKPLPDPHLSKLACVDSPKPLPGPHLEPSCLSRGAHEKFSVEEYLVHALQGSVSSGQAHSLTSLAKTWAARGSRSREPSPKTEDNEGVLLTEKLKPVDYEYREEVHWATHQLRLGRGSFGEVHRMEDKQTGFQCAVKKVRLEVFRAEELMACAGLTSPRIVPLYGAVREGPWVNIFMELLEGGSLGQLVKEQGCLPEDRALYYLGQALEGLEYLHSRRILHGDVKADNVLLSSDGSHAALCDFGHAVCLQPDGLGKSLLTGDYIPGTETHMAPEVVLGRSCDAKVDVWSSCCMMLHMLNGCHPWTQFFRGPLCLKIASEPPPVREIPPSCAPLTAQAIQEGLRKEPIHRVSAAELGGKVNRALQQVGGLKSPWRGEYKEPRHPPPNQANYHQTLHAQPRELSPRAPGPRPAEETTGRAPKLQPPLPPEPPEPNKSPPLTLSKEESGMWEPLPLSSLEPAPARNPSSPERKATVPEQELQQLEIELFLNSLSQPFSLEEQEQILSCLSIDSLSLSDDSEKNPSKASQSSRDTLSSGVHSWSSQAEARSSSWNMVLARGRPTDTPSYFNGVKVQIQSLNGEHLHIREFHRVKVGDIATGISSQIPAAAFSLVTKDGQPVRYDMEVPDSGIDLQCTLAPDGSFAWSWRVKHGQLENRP

As for `O=C(Nc1cc(C(F)(F)F)cc(C(F)(F)F)c1)c1cc(Cl)ccc1O` [IMD-0354], the inhibition worked out at 3.45% in assay [1], 30.5% in assay [2], 5.43% in assay [3] and 13.8% in assay [4]. For the same compound, the Activity in the assay on Jurkat came to 23.5%. Besides, the IC50 with MDA-MB-231 came to 640 nM.
With `O=C(Nc1cc(C(F)(F)F)cc(C(F)(F)F)c1)c1nsnc1O`, the inhibition in assay [1] stood at 25.2%; in assay [2], 30.2%; in assay [4], 4.34%. The Activity with Jurkat stood at 15.9%. Also, in the assay on MDA-MB-231, the IC50 stood at 1290 nM.

By inhibition is commonly meant the drop in the measured response relative to a control, in per cent. In general, IC50 refers to the concentration that inhibits the measured activity by half.
